Measured values published in ChEMBL document CHEMBL1134485, “Diguanidino and "reversed" diamidino 2,5-diarylfurans as antimicrobial agents” (2001).
≈ marks a conversion by molar mass, not a printed value.

Assays:
Aspergillus fumigatus [1] = test: In vitro minimum fungicidal concentration required to inhibit Aspergillus fumigatus(MFC); type: functional
Summary of the method: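 Mould MFC: 100 µL aliquots from macrodilution tubes (RPMI 1640/MOPS pH 7.0, 0.5 × 10³ to 2.5 × 10³ CFU/mL conidial inoculum, 30 °C, 48-72 h, drug 100 to 0.09 µg/mL) showing complete growth inhibition plated on Sabouraud agar; MFC taken as lowest drug concentration giving three or fewer colonies.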

Aspergillus fumigatus [2] = test: Antimicrobial activity against Aspergillus fumigatus (MIC); type: functional
Candida albicans [3] = test: In vitro minimum fungicidal concentration against Candida albicans.; type: functional
Summary of the method: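 Yeast MFC: after broth macrodilution (RPMI 1640/MOPS pH 7.0, 0.5 × 10³ to 2.5 × 10³ CFU/mL, 35 °C, 48 h or 72 h for C. neoformans, drug 100 to 0.09 µg/mL), 100 µL from tubes with complete inhibition plated on Sabouraud agar; lowest concentration yielding three or fewer colonies recorded.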

Candida albicans [4] = test: In vitro minimum inhibitory concentration against Candida albicans.; type: functional
[5] = tested on: Mycobacterium tuberculosis; test: In vitro minimum inhibitory concentration required to inhibit Mycobacterium tuberculosis; type: functional
Summary of the method: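 M. tuberculosis H37Rv grown in BACTEC 12B medium; fluorometric broth microdilution (Microplate Alamar Blue Assay). […] MIC = lowest concentration reducing relative fluorescence units by ≥90% relative to control culture. Testing done by TAACF.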

Nucleic Acid [6] = tested on: Nucleic Acid
Nucleic Acid [7] = tested on: Nucleic Acid; remark: listed apart in the source

Row | SMILES | MFC (Aspergillus fumigatus [1]) [µg/mL] | MIC (Aspergillus fumigatus [2]) [µg/mL] | MFC (Candida albicans [3]) [µg/mL] | MIC (Candida albicans [4]) [µg/mL] | MIC [5] [µg/mL] | ΔTm (Nucleic Acid [6]) | ΔTm (Nucleic Acid [7])
1 | Cl.Cl.N=C(N)Nc1ccc(-c2ccc(-c3ccc(NC(=N)N)cc3C(F)(F)F)o2)c(C(F)(F)F)c1 | 100 | 100 | 10 | 10 | 8 | 5.9 | 0
2 | Cc1cc(NC(=N)N)cc(C)c1-c1ccc(-c2c(C)cc(NC(=N)N)cc2C)o1 |  |  |  |  |  | 2.7 | 1.4
3 | CC(=N)Nc1ccc(-c2ccc(-c3ccc(NC(C)=N)cc3)o2)cc1 | > 100 | 100 (≈ 301 µM) |  | > 100 |  | 15.9 | 6
4 | N=C(N)c1ccc(-c2ccc(-c3ccc(C(=N)N)cc3)o2)cc1 [FURAMIDINE] |  |  | 25 (≈ 82.1 µM) | 6.25 (≈ 20.5 µM) |  | 25 | 11.7
5 | OC(Cn1cncn1)(Cn1cncn1)c1ccc(F)cc1F [FLUCONAZOLE] |  |  | 25 (≈ 81.6 µM) | 6.25 (≈ 20.4 µM) |  |  | 
